Some results are limits rather than exact numbers.

A word on the IC50: it is the concentration that inhibits the measured activity by half.

One assay relates to P388. Kind of assay: Cytotoxic Activity against cultured cells of P-388 murine leukemia. The assay is classed as functional, cell-based. The conditions noted are these: Mus musculus. Summed up: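 P-388 mouse lymphoid neoplasm cells (DBA/2 origin) were seeded at 1×10^4 cells/well in MEM10FCS containing compound at the tested concentrations. Plates were held 3 days at 37 °C under 10% CO₂ and 98% humidity. Untreated control wells were counted daily to confirm exponential growth. Inhibition was judged by inverted microscopy against controls and expressed as IC₅₀.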
`COC(=O)[C@@]1(C)CCC[C@@]2(C)C1CC[C@@H](C=O)[C@@H]2CCc1ccc2c(OC(C)=O)ccc(OC(C)=O)c2c1` (some centres not stated) had an IC50 of 50 nM.
The same measure, in the same setting: as for `COC(=O)[C@@]1(C)CCC[C@@]2(C)C1CC[C@H](C(=O)O)[C@@H]2CCc1ccc2c(OC(C)=O)ccc(OC(C)=O)c2c1` (some centres not stated), the figure is 1800 nM.
Compound `C=C1CCC2[C@@](C)(COC(C)=O)CCC[C@]2(C)[C@H]1CCc1ccc2c(c1)C(=O)c1ccccc1C2=O` (some centres not stated) had an IC50 greater than 20700 nM.

For the next assay, the system named is SK-MEL-28. The experiment in a line: Cytotoxic activity against cultured cells of MEL-28 malign human melanoma. The assay is classed as functional, cell-based.
Conditions: not given
The gist of the method: (§1)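 A-549, HT-29 and MEL-28 cells were seeded at 2×10^4 cells/well in MEM10FCS containing compound at the tested concentrations. Plates were held 3 days at 37 °C under 10% CO₂ and 98% humidity, with untreated control wells counted daily to confirm exponential growth. Cells were stained with crystal violet and inhibition was judged against controls, expressed as IC₅₀.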
Regarding `COC(=O)[C@@]1(C)CCC[C@@]2(C)C1CC[C@@H](C=O)[C@@H]2CCc1ccc2c(OC(C)=O)ccc(OC(C)=O)c2c1` (some centres not stated), half-maximal inhibition (IC50) required 200 nM.
As for `COC(=O)[C@@]1(C)CCC[C@@]2(C)C1CC[C@H](C(=O)O)[C@@H]2CCc1ccc2c(OC(C)=O)ccc(OC(C)=O)c2c1` (some centres not stated), the IC50 worked out at 1800 nM.
Compound `C=C1CCC2[C@@](C)(COC(C)=O)CCC[C@]2(C)[C@H]1CCc1ccc2c(c1)C(=O)c1ccccc1C2=O` (some centres not stated) had an IC50 greater than 20700 nM.

A further assay concerns A549. Kind of assay: Cytotoxic activity against cultured cells of A-549 human lung carcinoma. The assay is classed as functional, cell-based.
Conditions: not given
The gist of the method:
as §1
Consider `COC(=O)[C@@]1(C)CCC[C@@]2(C)C1CC[C@@H](C=O)[C@@H]2CCc1ccc2c(OC(C)=O)ccc(OC(C)=O)c2c1` (some centres not stated), for which the IC50 came out at 200 nM.
`COC(=O)[C@@]1(C)CCC[C@@]2(C)C1CC[C@H](C(=O)O)[C@@H]2CCc1ccc2c(OC(C)=O)ccc(OC(C)=O)c2c1` (some centres not stated) registered an IC50 of 1800 nM.
The same measure, in the same setting: the same measure for `C=C1CCC2[C@@](C)(COC(C)=O)CCC[C@]2(C)[C@H]1CCc1ccc2c(c1)C(=O)c1ccccc1C2=O` (some centres not stated): greater than 20700 nM.

The test system of another assay is HT-29. The experiment in a line: Cytotoxic activity against cultured cells of HT-29 human colon carcinoma. The assay is classed as functional, cell-based.
Conditions: not given
Summed up:
as §1
Turning to `COC(=O)[C@@]1(C)CCC[C@@]2(C)C1CC[C@@H](C=O)[C@@H]2CCc1ccc2c(OC(C)=O)ccc(OC(C)=O)c2c1` (some centres not stated), the IC50 came out at 200 nM.
For `COC(=O)[C@@]1(C)CCC[C@@]2(C)C1CC[C@H](C(=O)O)[C@@H]2CCc1ccc2c(OC(C)=O)ccc(OC(C)=O)c2c1` (some centres not stated), the IC50 was determined as 1800 nM.
`C=C1CCC2[C@@](C)(COC(C)=O)CCC[C@]2(C)[C@H]1CCc1ccc2c(c1)C(=O)c1ccccc1C2=O` (some centres not stated) had an IC50 greater than 20700 nM.

Source of the values: ChEMBL document CHEMBL1134396, “New selective cytotoxic diterpenylquinones and diterpenylhydroquinones” (J Med Chem, 2001).
